pIC50: −log10 of the molar value.
Tests used:
RAW264.7 [1] = test: Cytotoxicity against mouse RAW264.7 cells at concentration required inhibit NO synthesis by MTT assay; format: cell-based
RAW264.7 [2] = test: Inhibition of LPS-induced NO production in mouse RAW264.7 cells measured after 24 hrs; format: functional, cell-based
Summary of the method: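 RAW264.7 cells, harvested from 100 mm dishes, were seeded at 2 × 10^5 cells/well. They were pretreated with a range of sample concentrations for 30 min, then incubated 24 h with or without LPS at 1 µg/mL. Nitrite in the culture supernatant was measured by the Griess reaction, and IC50 was reported.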

SMILES	pIC50 (RAW264.7 [2]; Mus musculus, RAW264.7, 24 h)	pIC50 (RAW264.7 [2]; raw264.7)	Activity (RAW264.7 [1])
C=C1C(=O)O[C@@H]2C[C@H](C)C(CCC(C)=O)=C[C@H](O)[C@H]12	4.88	–	Non-toxic
C=C1C(=O)O[C@H]2C=C(CCC(C)=O)[C@H](C)C[C@H](OC(=O)CC)[C@H]12	4.88	–	Non-toxic
C=C1C(=O)O[C@H]2C[C@@H](C)[C@@H]3[C@@H](OC(C)=O)C[C@H](O)[C@@]3(C)C[C@H]12	6.60	–	Non-toxic
C=C1C(=O)O[C@H]2C[C@@H](C)[C@@H]3[C@@H](OC(C)=O)C[C@H](O)[C@@]3(C)[C@@H](OC(C)=O)[C@H]12	6.96	–	Non-toxic
C=C1C[C@@H]2OC(=O)C(=C)[C@H]2C[C@@H]2[C@@H]1[C@@H](OC(C)=O)C[C@@]2(C)O (stereo in doubt; 5)	–	–	Non-toxic
C=C1C(=O)O[C@H]2C=C(C)[C@H]3[C@@H](OC(C)=O)C[C@@](C)(O)[C@@H]3C[C@H]12 (stereo in doubt; 9) [GAILLARDIN]	–	5.53	–
C[C@@H]1CC[C@@H]2[C@]3(O)[C@H]1CC[C@@]3(C)C[C@@]2(C)C(=O)O [BRITANLIN C]	4.64	–	Non-toxic
C[C@@H]1CC[C@H](O)[C@]2(O)CC[C@H](c3cc3=O)C[C@@]12C [INEARIIFOLIANONE]	4.89	–	Non-toxic
N=C(N)NN [PIMAGEDINE]	5.57	–	–

The next lines start with results.

pIC50 (RAW264.7 [2]; Mus musculus, RAW264.7, 24 h)	pIC50 (RAW264.7 [2]; raw264.7)	SMILES	Activity (RAW264.7 [1])
4.58	–	C=C1C(=O)O[C@H]2C[C@@H](C)[C@H]3[C@@H](OC(C)=O)C[C@@](C)(O)[C@@]34O[C@H]4[C@H]12	Non-toxic
4.54	–	C=C1C(=O)O[C@H]2C=C(C)[C@@H]3CC[C@](C)(O)[C@@H]3C[C@H]12 [4-EPI-ISOINUVISCOLIDE]	Non-toxic
7.00	–	C=C1C(=O)O[C@H]2C[C@@H](C)[C@@H]3CC[C@H](O)[C@@]3(C)C[C@H]12 [PSEUDOGUAIANOLIDE]	Non-toxic
5.04	–	C=C1C(=O)O[C@@H]2C[C@H](C)C(CCC(C)=O)=CC[C@H]12 [TOMENTOSIN]	Non-toxic
4.45	–	C=C1C(=O)O[C@H]2C[C@H](C)[C@@H]3CC(=O)C(C)=C3C[C@H]12 [XERANTOLIDE]	Non-toxic

Source: ChEMBL document CHEMBL1165997, “Sesquiterpenoids from Inula lineariifolia inhibit nitric oxide production” (J Nat Prod, 2010)
